# From paper PMC8265689 (Journal of the American Chemical Society, 2021)
# What was measured:
# [1] = in MeOH, used as standard; cited from earlier work
# [2] = test system: DU-145 cells; assay: DU-145 viability; format: cell-based, human; settings: 5 μM, vinblastine 0–5 nM, blue light, Figure 7C
# Summary of the method: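 DU-145 cells (7000/well) were grown overnight, then given test compound (5 μM, 1% DMSO) in octuplicate for 1 h at 37 °C. Medium was replaced with vinblastine (5 nM; 2.5 or 5 nM in one set) or vehicle. Plates received blue LED light (460–470 nm, 20 min, 56 J/cm²) or were kept dark, then 72 h. MTT read at 570 nm, blank-normalized, as percent of vehicle control.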
# [3] = test system: DU-145 cells; assay: Chou–Talalay synergy determination with vinblastine; format: cell-based, human; settings: light conditions
# Summary of the method: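 DU-145 cells (7000/well, DMEM with 10% FBS and penicillin/streptomycin) were grown overnight (16 h, 37 °C, 5% CO₂). They were pretreated 1 h with test compound (10–1 μM) or vehicle (1% DMSO), then switched to vinblastine (10–0.5 nM) or vehicle, in quadruplicate. Blue light 460–470 nm for 20 min, then 72 h. MTT read at 570 nm, blank-subtracted, as percent effect. Chou–Talalay EC50 and CI computed per combination.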
Compound,Quantum yield of singlet oxygen production (ΦΔ) [1],synergy with vinblastine (viability) [2],synergism with vinblastine (Chou–Talalay) [3]
[Ru+2].c1ccc(-c2ccccn2)nc1.c1ccc(-c2ccccn2)nc1.c1ccc(-c2ccccn2)nc1 [[Ru(bpy)3]^2+],0.81,–,–
"[Ru(tpy)(Me2dppn)(py)](PF6)2 [Compound 27, reference compound]",–,does not,weaker synergism
